“And” between values parts separate entries of the source, which are not always exact repeats. Equal entries are not always repeated. Results filed as inconclusive are left out. The source made the active and inactive calls.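 Rule for the calls: active = luminescence drop with fitted half-effect dose at most ten times the top tested dose, in every repeat; inconclusive = repeats disagree, flat moderate inhibition, or unreliable curve fit; inactive = every repeat flat, too weak, or signal rising.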

The first test has as its system HMLE_shECad viability, CellTiter-Glo luminescence, 72 h. Briefly: inhibitors of HMLE_shECad breast CSC-like cells, dose response, cell-based, CellTiter-Glo luminescence, primary HTS retest, dry powder, set 5 (AID 504535).
Conditions: not given
In a few lines:
(§1)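 Assay system: HMLE_shECad cells, E-cadherin-knockdown EMT-induced breast cancer stem cell model. Amount: 2000 cells/well. Medium: serum-free CSC medium. Compound: 100 nL pinned compound. Times: about 72 h compound exposure at 37 °C, 5% CO2. Signal: CellTiter-Glo ATP luminescence, reagent diluted 1:3 in PBS.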
On the technique in general: Cellular ATP, detected with luciferase, serves as a proxy for viable cell number.
Consider `O=C(COc1c(Cl)cc(Cl)cc1Cl)N/N=C/c1ccc[nH]1`, for which the AC50 was 1.44 µM.

`Cc1cc(Br)ccc1OCC(=O)N/N=C/c1ccc[nH]1`: the AC50 is 3.76 µM.

As for `CCc1ccc(/C=C/C(=O)NC2=NCCS2)cc1`, the AC50 is 1.67 µM.

`CC(C)c1ccc(/C=C/C(=O)N(C)C2=NCCS2)cc1`: the AC50 was 21.2 µM.

Take `Cc1csc(NC(=O)c2ccc(CNc3ccccc3)o2)n1`: the AC50 is 0.676 µM.

For `Cc1csc(NC(=O)c2ccc(COc3ccccn3)o2)n1`, the AC50 was 17.8 µM.

On to `N#Cc1ccc(/C=C/C(=O)NC2=NCCS2)cc1`, for which the AC50 was 29.2 µM.

Regarding `CC(C)c1ccc(/C=C/C(=O)Nc2cncs2)cc1`, the AC50 is 11.4 µM.

In the case of `Cc1csc(NC(=O)c2ccc(COCc3ccccc3)o2)n1`, the AC50 was 6.04 µM.

In the case of `Cc1csc(NC(=O)c2ccc(CCc3ccccc3)o2)n1`, the AC50 was 0.895 µM.

In the case of `CC(C)c1ccc(/C=C/C(=O)NC2=NCCS2)cc1`, the AC50 was 2.97 µM.

On to `Cc1cc(C)c(OCC(=O)N/N=C/c2ccc[nH]2)c(C)c1`, for which the AC50 was 9.43 µM.

Consider `Cc1cccc(OCc2ccc(C(=O)Nc3nc(C)cs3)o2)c1`, for which the AC50 was 0.259 µM and 0.332 µM.

Consider `N#Cc1csc(NC(=O)c2ccc(COc3ccccc3)o2)n1`, for which the AC50 was 18.1 µM.

With `COc1cccc(OCc2ccc(C(=O)Nc3nc(C)cs3)o2)c1`, the AC50 is 0.348 µM.

In the case of `Cc1csc(NC(=O)c2ccc(COC3CCCCC3)o2)n1`, the AC50 was 17 µM.

On to `O=C(Nc1nc(C(F)(F)F)cs1)c1ccc(COc2ccccc2)o1`, for which the AC50 was 13.2 µM.

Take `Cc1ccc(OCc2ccc(C(=O)Nc3nc(C)cs3)o2)cc1`: the AC50 is 2.51 µM.

Take `CC(C)Cc1ccc(/C=C/C(=O)NC2=NCCS2)cc1`: the AC50 was 0.57 µM.

Tested on in a further test: not listed separately
The test is described as above. The following applies: HMLE_shECad viability, CellTiter-Glo luminescence, 72 h; at 19.5 µM (top of the series). In a few lines:
as §1
In the case of `C/C(=C\C(=O)NC1=NCCS1)c1ccc(C)cc1`, the activity change, negative = inhibition was -1.94% (inactive).

Consider `COCc1ccc(C(=O)Nc2nc(C)cs2)o1`, for which the activity change, negative = inhibition is 1.05% (inactive).

As for `O=C(Nc1nncs1)c1ccc(COc2ccccc2)o1`, the activity change, negative = inhibition is -7.89% (inactive).

Regarding `CC(C)NC(=O)c1ccc(COc2ccccc2)o1`, the activity change, negative = inhibition was -14.2% (inactive).

For the molecule `CNC(=O)c1csc(NC(=O)c2ccc(COc3ccccc3)o2)n1`, the activity change, negative = inhibition is -8.68% (inactive).

As to `CCN(CC)C(=O)c1ccc(COc2ccccc2)o1`, the activity change, negative = inhibition was 8.61% (inactive).

Turning to `Cn1c(C(=O)NC2=NCCS2)cc2ccccc21`, the activity change, negative = inhibition is -9.82% (inactive).

`Cc1csc(NC(=O)c2ccc(COc3cccc(S(C)(=O)=O)c3)o2)n1`: the activity change, negative = inhibition was -13.6% (inactive).

For the molecule `C/C(=C\C(=O)NC1=NCCS1)c1ccc(CC(C)C)cc1`, the activity change, negative = inhibition was 3.46% (inactive).

In the case of `Cc1csc(NCc2ccc(COc3ccccc3)o2)n1`, the activity change, negative = inhibition is -11.4% (inactive).

Still in this test, the particulars now being: HMLE_shECad viability, CellTiter-Glo luminescence, 72 h; at 30 µM (top of the series).
For the molecule `Cc1ccc2cc(C(=O)NC3=NCCS3)n(C)c2c1`, the activity change, negative = inhibition was -12.6% (inactive).

For orientation: AC50 means the concentration at which the activity in the assay is half-maximal.
